Converted amounts (≈) assume the structure as drawn. The source made the active and inactive calls. No cut-off for these calls is given here.
Legend:
[1] = Solubility of the compound in PBS buffer at pH 7.4; format: physicochemical
[2] = Chemical stability of the compound in PBS buffer up to 24 hrs at pH 7.4; format: physicochemical; settings: pH 7.4, 24 h
Staphylococcus aureus [3] = assay: Antibacterial activity against methicillin-resistant Staphylococcus aureus ATCC 33592 at >1 ug/mL after 48 hrs; format: functional, organism-based
Streptococcus pneumoniae [4] = assay: Antibacterial activity against penicillin-resistant Streptococcus pneumoniae DSM 11865 at >1 ug/mL after 48 hrs; format: functional, organism-based
Enterococcus faecium [5] = assay: Antibacterial activity against vancomycin-resistant Enterococcus faecium DSM 17050 at >1 ug/mL after 48 hrs; format: functional, organism-based
Escherichia coli [6] = assay: Antibacterial activity against Escherichia coli ATCC 35218 expressing LacR at >1 ug/mL after 48 hrs; format: functional, organism-based
Pseudomonas aeruginosa [7] = assay: Antibacterial activity against Pseudomonas aeruginosa ATCC 27853 at >1 ug/mL after 48 hrs; format: functional, organism-based
Staphylococcus aureus [8] = assay: Bacteriostatic activity against methicillin-resistant Staphylococcus aureus ATCC 33592 by time kill study in presence of fetal calf serum; format: functional, organism-based
Streptococcus pneumoniae [9] = assay: Bacteriostatic activity against penicillin-resistant Streptococcus pneumoniae DSM 11865 by time kill study in presence of fetal calf serum; format: functional, organism-based
Enterococcus faecium [10] = assay: Bacteriostatic activity against vancomycin-resistant Enterococcus faecium DSM 17050 by time kill study in presence of fetal calf serum; format: functional, organism-based
Escherichia coli [11] = assay: Bacteriostatic activity against Escherichia coli ATCC 35218 expressing LacR by time kill study in presence of fetal calf serum; format: functional, organism-based
Pseudomonas aeruginosa [12] = assay: Bacteriostatic activity against Pseudomonas aeruginosa ATCC 27853 by time kill study in presence of fetal calf serum; format: functional, organism-based
Streptococcus pneumoniae [13] = assay: Antibacterial activity against penicillin-resistant Streptococcus pneumoniae DSM 11865; format: functional; settings: Streptococcus pneumoniae, DSM 11865
Staphylococcus aureus [14] = assay: Antibacterial activity against methicillin-resistant Staphylococcus aureus ATCC 33592; format: functional; settings: Staphylococcus aureus, ATCC 33592
Enterococcus faecium [15] = assay: Antibacterial activity against vancomycin-resistant Enterococcus faecium DSM 17050; format: functional; settings: Enterococcus faecium, DSM 17050
Staphylococcus aureus [16] = assay: Antibacterial activity against methicillin-resistant Staphylococcus aureus ATCC 33592 infected in mouse assessed as host survival at 40 mg/kg/day, sc relative to control; format: functional; settings: ATCC 33592, sc, route subcutaneous
Method in brief: (§1)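 Mice with MRSA ATCC33592 septicemia were dosed sc at 20, 40 or 80 mg/kg/d in 5% ethanol/5% Solutol/Tris-NaCl buffer pH 9. Survival was scored in six animals per group, and log reduction of blood bacteremia in five animals per group. Results are given as mean ± sem against the vehicle-treated group (P < 0.05 or P < 0.001).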

Staphylococcus aureus [17] = assay: Antibacterial activity against methicillin-resistant Staphylococcus aureus ATCC 33592 infected in mouse assessed as host survival at 20 mg/kg/day, iv relative to control; format: functional
Staphylococcus aureus [18] = assay: Antibacterial activity against methicillin-resistant Staphylococcus aureus ATCC 33592 infected in mouse assessed as log reduction in bacteremia at 40 mg/kg/day, sc relative to control; format: functional; settings: route subcutaneous; method in brief: as §1
Staphylococcus aureus [19] = assay: Antibacterial activity against methicillin-resistant Staphylococcus aureus ATCC 33592 infected in mouse assessed as log reduction in bacteremia at 20 mg/kg/day, iv relative to control; format: functional

Structure (SMILES) | solubility [1] | Stability [2] | Activity (Staphylococcus aureus [3]) | Activity (Streptococcus pneumoniae [4]) | Activity (Enterococcus faecium [5]) | Activity (Escherichia coli [6]) | Activity (Pseudomonas aeruginosa [7]) | Activity (Staphylococcus aureus [8]) | Activity (Streptococcus pneumoniae [9]) | Activity (Enterococcus faecium [10]) | Activity (Escherichia coli [11]) | Activity (Pseudomonas aeruginosa [12]) | IC80 (Streptococcus pneumoniae [13]) | IC80 (Staphylococcus aureus [14]) | IC80 (Enterococcus faecium [15]) | survival at 40 mg/kg/day (Staphylococcus aureus [16]) | survival at 20 mg/kg/day (Staphylococcus aureus [17]) | FC (Staphylococcus aureus [18]) | FC (Staphylococcus aureus [19])
CC(C)CCCc1c(O)ccc2c1O[C@]1(C2=O)C(Cl)=C(Cl)C(=O)N1C [ARMENIASPIROLE B] | 10 µg/mL (≈ 26 µM) | Stable | Active | Active | Active | Active | Active | inactive | inactive | inactive | inactive | inactive | – | – | – | – | – | – | –
CC[C@H](C)CCCc1c(O)ccc2c1O[C@]1(C2=O)C(Cl)=C(Cl)C(=O)N1C [ARMENIASPIROLE C] | 5 µg/mL (≈ 12.6 µM) | Stable | Active | Active | Active | Active | Active | inactive | inactive | inactive | inactive | inactive | – | – | – | – | – | – | –
CN[C@H](CC(C)C)C(=O)N[C@H]1C(=O)N[C@@H](CC(N)=O)C(=O)N[C@H]2C(=O)N[C@H]3C(=O)N[C@H](C(=O)N[C@H](C(=O)O)c4cc(O)cc(O)c4-c4cc3ccc4O)[C@H](O)c3ccc(c(Cl)c3)Oc3cc2cc(c3O[C@@H]2O[C@H](CO)[C@@H](O)[C@H](O)[C@H]2O[C@H]2C[C@](C)(N)[C@H](O)[C@H](C)O2)Oc2ccc(cc2Cl)[C@H]1O [VANCOMYCIN] | – | – | – | – | – | – | – | – | – | – | – | – | 200 nM | 400 nM | > 30000 nM | 100% | 100% | 4 | 4.2
